Source: publication PMC7311271 (Nature chemical biology, 2020)

Tests used:
[1] = biological target: recombinant human G6PD (Homo sapiens, UniProt P11413); assay: G6PD diaphorase-coupled enzymatic assay; type: biochemical
Method in brief: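 Recombinant human G6PD was expressed in E. coli with an N-terminal His6 tag, purified on Ni, thrombin-cleaved and size-excluded. Reactions started with 1 mM G6P at 30 °C, read each minute (ex 530/em 590 nm). RFU/min was normalised to no-compound wells, and IC50 came from a 4-parameter fit.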

[2] = system: G6PD cellular activity in HepG2 cells; assay: 6-pg levels in HepG2 cells; type: cell-based, human
Method in brief: (§1)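 Adherent HepG2 or HCT116 cells were grown to 80% confluency in 6-well plates, then given fresh medium containing the test compound over a dose range. They were incubated 2 h at 37 °C, 5% CO2. Metabolites were extracted ~30 min at −20 °C, scraped and centrifuged (15 min, 16,000 rpm, 4 °C). Supernatants were analysed by LC-MS for 6-pg, NADPH and NADP+ (n = 3).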

[3] = system: G6PD cellular activity in HCT116-mPgd cells; assay: 6-pg levels in HCT116-mPgd cells; type: cell-based, human; conditions: dose response, compared with DHEA
[4] = system: G6PD cellular activity in HCT116 cells; assay: NADPH active hydride 2H-labeling from [1-2H]-glucose in HCT116 cells; type: cell-based, human
Method in brief: (§2)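 HCT116 cells were incubated 2 h at 37 °C, 5% CO2 in medium containing [1-2H]-glucose tracer plus increasing doses of the test compound. Read-out was 2H transfer to the NADPH active hydride or to free palmitic acid, measured by LC-MS; dose-response curves, n = 3.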

[5] = system: G6PD cellular activity in HCT116 cells; assay: Free palmitic acid; type: cell-based, human; conditions: dose response
Method in brief: as §2

[6] = system: HCT116 and HepG2 cells; assay: NADPH pools and NADP+/NADPH ratio in HCT116 and HepG2 cells; type: cell-based, human
Method in brief: as §1

[7] = biological target: G6PD in HepG2 lysates (Homo sapiens, UniProt P11413); assay: Cellular thermal shift assay; type: binding; conditions: 50 μM, up to 56 °C
Chain of G6PD in HepG2 lysates (P11413 whole entry): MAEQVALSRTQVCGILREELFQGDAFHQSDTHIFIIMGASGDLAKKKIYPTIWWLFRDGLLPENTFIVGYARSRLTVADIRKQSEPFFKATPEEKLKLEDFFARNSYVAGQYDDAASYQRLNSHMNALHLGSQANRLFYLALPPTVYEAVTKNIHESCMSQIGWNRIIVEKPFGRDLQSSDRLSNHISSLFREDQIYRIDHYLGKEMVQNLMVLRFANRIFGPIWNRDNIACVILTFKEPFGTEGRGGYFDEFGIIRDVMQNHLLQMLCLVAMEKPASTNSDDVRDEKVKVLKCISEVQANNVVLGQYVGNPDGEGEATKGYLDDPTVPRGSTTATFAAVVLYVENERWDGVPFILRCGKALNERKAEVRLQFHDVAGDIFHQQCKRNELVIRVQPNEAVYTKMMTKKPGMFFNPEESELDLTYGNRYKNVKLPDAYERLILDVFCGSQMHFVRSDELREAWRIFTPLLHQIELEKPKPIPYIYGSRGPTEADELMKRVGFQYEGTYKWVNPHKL
Method in brief: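 Lysates took test compound or DMSO for 30 min on ice, then were heated 3 min at 47, 50, 53 or 56 °C. After 3 min cooling at room temperature, insoluble material was spun out (17,000 g, 20 min). G6PD signal is expressed relative to the DMSO control.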

[8] = system: HCT116 cells; assay: Colony formation; type: cell-based, human; conditions: increasing doses
[9] = system: T cell lineages; assay: LC-MS quantification of NADPH and NADP+ pools, T cell lineages; type: cell-based
Method in brief: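 Suspension T cells (2×10^6 in 1 mL medium, 12-well plates) were incubated with the test compound. Metabolites were acid-extracted 5 min on ice and neutralised with NH4HCO3. After centrifugation (15 min, 16,000 rpm, 4 °C), supernatants were analysed for NADPH and NADP+ by LC-MS.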

[10] = system: RBC = red blood cells (mouse); assay: LC-MS quantification of NADPH pools, RBCs; type: cell-based
Method in brief: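 Mouse blood was collected by cardiac puncture into heparin. Serum and buffy coat were removed after a 500 rpm spin at 4 °C, and cells were washed three times in PBS and used immediately in RPMI. Red cells (2×10^6 in 1 mL, 12-well plates) were incubated with the test compound, acid-extracted, neutralised with NH4HCO3, and analysed for NADPH by LC-MS.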

[11] = system: mouse bone-marrow derived macrophages; assay: LC-MS quantification of NADPH pools, macrophages; type: cell-based
[12] = system: neutrophils; assay: NADPH in neutrophils; type: cell-based
Method in brief: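 Mouse neutrophils were enriched by negative selection from femur/tibia bone marrow of 8–12 week old mice. Cells were cultured in RPMI with 10% heat-inactivated FBS, 5 mM HEPES and 2 mM EDTA. Metabolites were extracted after 30 min of PMA stimulation and analysed for NADPH by LC-MS.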

[13] = system: G6PD in active mouse CD8+ and CD4+ T cells; assay: NADPH labeling, NADPH, NADP+ and 6-pg levels in active T cells; type: cell-based
Method in brief: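 Active CD8+ T cells (day 4–5 post-activation), including cells from G6PD-Tg mice and littermate controls, were treated 2 h with increasing test-compound doses, with a [1-2H]-glucose tracer for labeling. For reversibility, cells were pretreated 2 h, then moved to final media for 2 h. For absolute quantification, extracts were spiked with NADP+ or NADPH standards, and packed cell volume was taken as 1.5 µL per 2 × 10^6 cells. Analysis was by LC-MS, n = 3, two-tailed unpaired t-test.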

[14] = system: oxPPP flux in active CD8+ T cells; assay: Absolute oxPPP flux by 14CO2 emission; type: cell-based, mouse; conditions: 10 μM, 4 h
Method in brief: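 Active mouse CD8+ T cells were used at day 4 post plate-bound anti-CD3/anti-CD28 stimulation, cultured with IL-2. Three million cells were incubated 4 h in a sealed flask with 0.1% DMSO or 10 μM test compound. Released 14CO2 was trapped in 10 M KOH, the reaction was stopped with 1 M HCl, and radioactivity was counted by scintillation. Flux (fmol h-1 cell-1) was normalised to cell number, labeling time and tracer fraction; mean ± SD, n = 5.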

[15] = system: active CD8+ T cells; assay: Fatty acid synthesis; type: cell-based, mouse; conditions: 2 h, [U-13C]glucose tracer
[16] = system: active CD8+ and CD4+ T cells; assay: Intracellular ROS; type: cell-based, mouse; conditions: 2 h
Method in brief: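 Active mouse T cells were incubated 2 h with increasing test-compound concentrations, then stained with CellROX Green and a viability dye and analysed by flow cytometry.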

[17] = system: mouse naïve CD8+ T cells stimulated by CD3/CD28 + IL-2; assay: T cell activation markers; type: cell-based; conditions: increasing concentrations
Method in brief: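 Naïve CD8+ T cells were isolated from mouse spleens as strained single-cell suspensions in PBS with 0.5% BSA and 2 mM EDTA. Cells were rested with IL-7 (50 U/mL) or stimulated 48 h on plate-bound anti-CD3 (10 µg/ml) plus anti-CD28 (5 µg/ml) in RPMI with 100 μM alanine and IL-2 (100 U/mL), with increasing test compound. Read-outs were Live/Dead Aqua viability, surface CD69 and CD25, and FSC-A size. Two independent experiments were run.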

[18] = system: CD8+ T cells; assay: CD8+ T cell proliferation by Cell Trace Violet dilution; type: cell-based, mouse; conditions: day 4 post-activation
Method in brief: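 Naïve CD8+ T cells were isolated from mouse spleen by magnetic bead selection and stained with CellTrace Violet. Cells were kept naïve with IL-7 or stimulated with anti-CD3/anti-CD28 + IL-2, in increasing test-compound concentrations. Cells were refed at days 2 and 3. At day 4, dye dilution was read by flow cytometry with propidium iodide as viability stain; 2 independent experiments.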

[19] = system: CD8+ T cells; assay: CD8+ T cell viability; type: cell-based, mouse
[20] = system: CD4+ T cells; assay: CD4+ T cell proliferation by CFSE dilution; type: cell-based, mouse; conditions: day 3 post-activation
Method in brief: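 In a Treg suppression set-up, mouse Tconv cells were labeled with CFSE and Treg cells with CellTrace Violet. Tconv cells were stimulated with irradiated antigen-presenting cells plus CD3ε mAb (1 µg/mL). After 72 h, proliferation was read by flow cytometry as dye dilution.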

[21] = system: active CD8+ T cells; assay: Intracellular cytokines in active CD8+ T cells; type: cell-based, mouse; conditions: PMA + IO, increasing doses
Method in brief: (§3)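 Mouse CD4+ or CD8+ T cells were activated 48 h with plate-bound anti-CD3 (10 µg/ml)/anti-CD28 (5 µg/ml), IL-2 (100 U/mL) and 100 μM alanine, then kept in IL-2 and used at day 4–5. Cells were restimulated 6 h with PMA (20 ng/ml) + ionomycin (1 ug/ml), GolgiStop and increasing test-compound concentrations. After Live/Dead Aqua, CD4/CD8a surface staining, fixation and permeabilisation, IFNγ, TNFα and IL-2 were read by flow cytometry.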

[22] = system: active CD4+ T cells; assay: Intracellular cytokines in active CD4+ T cells; type: cell-based, mouse; conditions: PMA + IO, increasing doses
Method in brief: as §3

[23] = system: CD4+ T cells (Foxp3+ iTreg); assay: Foxp3+ iTreg formation and proliferation; type: cell-based, mouse; conditions: CD3/CD28 stimulation in the presence of TGF-β
[24] = system: bone marrow derived macrophages; assay: Intracellular cytokines and iNOS in bone marrow derived macrophages; type: cell-based, mouse
Method in brief: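 Mouse bone-marrow progenitors from femur and tibia were matured in DMEM with 10% FBS and 20% L929-conditioned medium. Macrophages were stimulated 6 h with LPS (100 ng/mL) + IFNγ (20 ng/mL), with GolgiStop and increasing test-compound concentrations. Cells were stained with Live/Dead Aqua, fixed and permeabilised, and stained for TNFα, IL-6 and iNOS before flow cytometry; 2 independent experiments.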

[25] = system: mouse neutrophils; assay: Neutrophil oxidative burst assay; type: cell-based; conditions: PMA 100 nM, 50 μM
Method in brief: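 Mouse bone-marrow neutrophils were plated at 2 × 10^5 cells/well in bicarbonate-free RPMI 1640 on Cell-Tak-coated wells, spun 200 × g for 1 min and rested 1 h at 37 °C. Test compound (50 µM) or vehicle was added just before the run. Oxidative burst was triggered with PMA (100 nM), and rotenone + antimycin A (0.5 µM each) were added at t = 20 min. OCR was measured by extracellular flux analysis; n = 6.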

[26] = system: human neutrophils; assay: Neutrophil oxidative burst assay; type: cell-based; conditions: PMA 100 nM, 50 μM
Method in brief: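 Human neutrophils were plated at 5 × 10^4 cells/well in RPMI 1640 with 0.1% human serum albumin on Cell-Tak-coated wells, spun 200 × g for 1 min and rested 1 h at 37 °C. Test compound (50 µM) or vehicle was added just before the run. Burst was triggered with PMA (100 nM), and OCR was measured by extracellular flux analysis; n = 6.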

[27] = system: HCT116 cells; assay: Metabolomics in wild-type and ΔG6PD HCT116 cells; type: cell-based, human; conditions: 50 μM, 2 h
Method in brief: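 Adherent cells were grown to 80% confluency. Medium containing test compound was added, and cells were held at 37 °C in 5% CO2 for 2 h. Extraction was at −20 °C for ~30 min, after which wells were scraped and extracts centrifuged (16,000 rpm, 15 min, 4 °C). Supernatants were stored at −80 °C and analysed by LC-MS.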

[28] = system: CD8+ T cells; assay: Untargeted metabolomics on CD8+ T cells; type: cell-based, mouse; conditions: active CD8+ T cells, 2 h
Method in brief: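 Active mouse CD8+ T cells were treated 2 h with the test compound. Water-soluble metabolites were extracted and profiled by LC-MS; mean, n = 3. Metabolites with fold-change > 4 were flagged.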

Chain of recombinant human G6PD (P11413 28-515): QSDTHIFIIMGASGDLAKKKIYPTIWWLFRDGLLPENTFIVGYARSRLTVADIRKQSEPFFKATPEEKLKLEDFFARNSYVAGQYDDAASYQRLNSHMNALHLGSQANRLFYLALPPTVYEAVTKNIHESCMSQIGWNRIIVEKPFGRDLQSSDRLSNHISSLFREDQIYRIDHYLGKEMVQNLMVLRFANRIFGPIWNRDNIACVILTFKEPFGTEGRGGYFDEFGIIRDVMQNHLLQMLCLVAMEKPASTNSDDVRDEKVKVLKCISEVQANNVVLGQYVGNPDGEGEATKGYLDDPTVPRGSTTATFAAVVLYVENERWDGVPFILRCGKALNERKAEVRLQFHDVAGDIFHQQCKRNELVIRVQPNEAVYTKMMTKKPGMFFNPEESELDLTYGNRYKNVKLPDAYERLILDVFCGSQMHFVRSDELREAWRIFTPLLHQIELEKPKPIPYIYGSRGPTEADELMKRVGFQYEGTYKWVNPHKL

N#Cc1cc(Nc2ncc3c(n2)CCCCC3=O)cs1 [G6PDi-1, 4-([5-oxo-6H,7H,8H,9H-cyclohepta[d]pyrimidin-2-yl]amino)thiophene-2-carbonitrile]
mode of binding to G6PD ([1]; in vitro dilution experiments and competition assays against both substrates): reversibly and non-competitively | dose-dependent decrease in 6-pg levels ([2]; HepG2 cells, dose response): dose-dependent decrease | IC50 ([2]; Homo sapiens, HepG2, read-out: IC50 for decrease in 6-pg levels): ~13 µM | suppression of 6-pg levels [3]: much more effectively suppressed | dose-dependent decrease in 2H transfer to NADPH's active hydride ([4]; dose response): dose-dependent decrease | dose-dependent decrease in 2H transfer to C16:0 [5]: dose-dependent decrease | NADPH pools ([6]; HCT116 and HepG2 cells): largely unperturbed | NADP+/NADPH ([6]; HCT116 cells, dose response): dose-dependent increase | thermal stabilization of G6PD [7]: significant thermal stabilization | colony formation [8]: dose-dependent decrease | decrease in NADPH [9]: greater than 10 fold | sensitivity of NADPH pools [10]: fairly sensitive | effect on NADPH [11]: did not decrease | effect on NADPH [12]: did impact NADPH | time to restoration of NADPH, NADP+ and 6-pg levels after removing the inhibitor ([13]; activated CD8+ T cells): ≤ 2 h | effect of G6PD overexpression on dose response of NADPH and NADP+ ([13]; active CD8+ T cells from G6PD-Tg mice vs littermate controls): markedly shifted the dose response | time to onset of effects on NADPH labeling and NADP+, NADPH and 6-pg levels ([13]; active CD8+ T cells, 50 μM): ≤ 10 min | NADPH and 6-pg levels ([13]; mouse CD8+ and CD4+ T cells day 4–5 post-activation): decreased | 2H transfer from glucose to NADPH ([13]; mouse CD8+ and CD4+ T cells day 4–5 post-activation, 10 μM, [1-2H]-glucose): completely blocked | absolute oxPPP flux [14]: blocked | fatty acid synthesis [15]: nearly completely ablated | reactive oxygen species (ROS) [16]: elevated | upregulation of activation markers and activation-dependent increase in cell size [17]: did not alter | activation-dependent proliferation [18]: minimal effect | viability [19]: minimal effect | proliferation of CD4+ T cells [20]: minimal effect | IFNγ and TNF-α production [21]: blocked | IL-2 and TNF-α production [22]: blocked | formation and proliferation of Foxp3+ cells [23]: unaffected | LPS-induced pro-inflammatory cytokine production or iNOS upregulation [24]: did not decrease | oxidative burst (oxygen consumption rate) [25]: decreased | oxidative burst (oxygen consumption rate) [26]: decreased | off-target metabolic effects [27]: some potential off-target effects on purine nucleosides | specificity of metabolic effects [28]: clean on-target activity

CN(c1cccc(C#N)c1)c1ncc2c(n1)CCCC2=O [G6PDi-neg-ctrl, 3-[methyl(5-oxo-5,6,7,8-tetrahydroquinazolin-2-yl)amino]benzonitrile]
in vitro activity against human G6PD [1]: lacked any activity

OC[C@H]1O[C@@H](Oc2cc(O)cc(/C=C/c3ccc(O)cc3)c2)[C@H](O)[C@@H](O)[C@@H]1O [polydatin, reference compound]
effect on 6-pg levels ([2]; HepG2 cells, 50 μM, 2 h): failed to decrease | effect on NADPH active hydride labeling ([4]; 50 μM, 2 h): failed to decrease

Cc1cccc(Nc2ncc3c(n2)CCCC3=O)c1 [G6PDi-precursor, 2-[(3-methylphenyl)amino]-5,6,7,8-tetrahydroquinazolin-5-one]
in vitro activity against human G6PD [1]: low micromolar
